ChEMBL document CHEMBL4196064, “Identification of Pyrazolo[3,4-e][1,4]thiazepin based CYP51 inhibitors as potential Chagas disease therapeutic alternative: In vitro and in vivo evaluation, binding mode prediction and SAR exploration” (Eur J Med Chem, 2018)
Values after ≈ are worked out from the molar mass of the structure shown. One block for each compound: values may come before it. Active and inactive are the calls of the source. The rule behind the calls is not given here.

What was measured:
[1] = molecular target: Sterol 14-alpha demethylase (Trypanosoma cruzi (strain CL Brener)) (UniProt Q7Z1V1); test: Inhibition of recombinant Trypanosoma cruzi Tulahuen CYP51 expressed in Escherichia coli JM109 cell membranes assessed as residual activity at 0.033 uM by fluorescence based analysis (reference value: 95%)
Sequence of Sterol 14-alpha demethylase (Trypanosoma cruzi (strain CL Brener)) (Q7Z1V1 whole entry, looked up): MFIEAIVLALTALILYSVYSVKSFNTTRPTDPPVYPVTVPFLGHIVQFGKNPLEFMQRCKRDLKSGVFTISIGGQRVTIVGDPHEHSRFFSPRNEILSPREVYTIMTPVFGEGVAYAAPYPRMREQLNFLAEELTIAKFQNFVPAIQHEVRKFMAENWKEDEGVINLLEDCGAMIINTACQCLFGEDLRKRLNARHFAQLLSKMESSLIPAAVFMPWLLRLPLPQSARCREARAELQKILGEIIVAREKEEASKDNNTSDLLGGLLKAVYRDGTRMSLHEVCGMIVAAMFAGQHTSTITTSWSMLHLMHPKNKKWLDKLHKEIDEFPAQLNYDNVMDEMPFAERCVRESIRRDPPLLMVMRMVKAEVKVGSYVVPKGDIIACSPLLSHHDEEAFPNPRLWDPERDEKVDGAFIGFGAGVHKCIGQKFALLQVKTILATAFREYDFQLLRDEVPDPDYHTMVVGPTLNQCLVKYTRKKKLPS

Trypanosoma cruzi [2] = test: Antitrypanosomal activity against bloodstream trypomastigote stage of Trypanosoma cruzi Y infected in Swiss Webster mouse assessed as reduction in parasitemia at 20 mg/kg, ip administered daily on day 5 to 9 post infection relative to control; format: functional; parameters: scale not given: the % may be the effect or the level left
In short: (§1)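 Male Swiss Webster mice (18–20 g) infected i.p. with 10^4 Y strain bloodstream trypomastigotes. Treatment given days 5–9 post infection: test compound i.p. 5–20 mg/kg/day (0.1 mL, DMSO then 20% Trappsol) or Bz 100 mg/kg/day p.o. (3% Tween 80 in water). Controls infected, vehicle only. Parasitemia counted by Pizzi-Brener in 5 µL tail blood; mortality checked daily to 30 days post treatment.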

[3] = Acute toxicity in ip dosed Swiss Webster mouse measured 48 hrs post dose; format: organism-based; conditions: in vivo
In short: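 Female Swiss Webster mice (20 to 23 g) injected intraperitoneally with increasing doses up to 200 mg/kg, n = 2 mice per assay, two assays. Animals inspected for toxic and subtoxic signs under OECD guidelines; NOAEL determined 48 h after injection. Vehicle: DMSO then Trappsol, in vivo vehicle not above 20 %.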

Trypanosoma cruzi [4] = test: Antitrypanosomal activity against Trypanosoma cruzi Tulahuen trypomastigote forms infected in mouse L929 cells assessed as reduction in parasite load after 96 hrs by beta-galactosidase reporter gene assay; format: functional, organism-based; conditions: L929, 96 h
In short: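 L929 cells infected 2 h with tissue culture-derived Tulahuen β-galactosidase trypomastigotes (10:1 parasite/host cell), rinsed with saline, and left 48 h at 37℃. Increasing non-toxic concentrations applied for 96 h. Absorbance read at 570 nm, % growth inhibition versus untreated cells, EC50 derived; mean ± SD. DMSO not above 0.6 %.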

Trypanosoma cruzi [5] = test: Antitrypanosomal activity against bloodstream trypomastigote stage of Trypanosoma cruzi Y infected in Swiss Webster mouse assessed as increase in mouse survival at 5 to 20 mg/kg, ip administered daily on day 5 to 9 measured daily until 30 days post dose relative to control; format: functional, organism-based; in short: as §1
Trypanosoma cruzi [6] = test: Antitrypanosomal activity against bloodstream trypomastigote stage of Trypanosoma cruzi Y measured after 2 hrs by light microscopic analysis; format: functional, organism-based
In short: (§2)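 Y strain bloodstream trypomastigotes from heart puncture of infected mice, at 5x10⁶/mL in RPMI 1640 with 5% FBS. Incubated at 37℃ with 0–50 µM for 2 or 24 h. […] Mean ± SD.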

Trypanosoma cruzi [7] = test: Antitrypanosomal activity against bloodstream trypomastigote stage of Trypanosoma cruzi Y measured after 24 hrs by light microscopic analysis; format: functional, organism-based; in short: as §2
Trypanosoma cruzi [8] = test: Antitrypanosomal activity against bloodstream trypomastigote stage of Trypanosoma cruzi Y infected in Swiss Webster mouse assessed as reduction in parasitemia at 10 mg/kg, ip administered daily on day 5 to 9 post infection relative to control; format: functional; parameters: scale not given: the % may be the effect or the level left; in short: as §1
Trypanosoma cruzi [9] = test: Trypanocidal activity against Trypanosoma cruzi Sylvio X10/7 intracellular amastigotes forms measured every 24 hrs for 96 hrs by time-kill assay; format: functional
[10] = molecular target: Sterol 14-alpha demethylase (Trypanosoma cruzi (strain CL Brener)) (UniProt Q7Z1V1); test: Inhibition of recombinant Trypanosoma cruzi Tulahuen CYP51 expressed in Escherichia coli JM109 cell membranes assessed as residual activity at 0.1 uM by fluorescence based analysis (reference value: 95%)
[11] = molecular target: Sterol 14-alpha demethylase (Trypanosoma cruzi (strain CL Brener)) (UniProt Q7Z1V1); test: Inhibition of recombinant Trypanosoma cruzi Tulahuen CYP51 expressed in Escherichia coli JM109 cell membranes assessed as residual activity at 1 uM by fluorescence based analysis (reference value: 95%)
[12] = molecular target: Sterol 14-alpha demethylase (Trypanosoma cruzi (strain CL Brener), UniProt Q7Z1V1); test: Inhibition of recombinant Trypanosoma cruzi Tulahuen CYP51 expressed in Escherichia coli JM109 cell membranes assessed as […] by fluorescence based analysis
Sequence of Sterol 14-alpha demethylase (Q7Z1V1 whole entry): as the sequence (Q7Z1V1 whole entry, looked up) above

[13] = molecular target: Sterol 14-alpha demethylase (Trypanosoma cruzi (strain CL Brener)) (UniProt Q7Z1V1); test: Inhibition of recombinant Trypanosoma cruzi Tulahuen CYP51 expressed in Escherichia coli JM109 cell membranes assessed as residual activity at 3.3 uM by fluorescence based analysis (reference value: 95%)
[14] = molecular target: Sterol 14-alpha demethylase (Trypanosoma cruzi (strain CL Brener)) (UniProt Q7Z1V1); test: Inhibition of recombinant Trypanosoma cruzi Tulahuen CYP51 expressed in Escherichia coli JM109 cell membranes assessed as residual activity at 0.33 uM by fluorescence based analysis (reference value: 95%)
Trypanosoma cruzi [15] = test: Trypanocidal activity against Trypanosoma cruzi Sylvio X10/7 intracellular amastigotes forms assessed as inhibition of maximum parasite growth measured every 24 hrs for 96 hrs by time-kill assay relative to control; format: functional
[16] = molecular target: Sterol 14-alpha demethylase (Trypanosoma cruzi (strain CL Brener)) (UniProt Q7Z1V1); test: Inhibition of recombinant Trypanosoma cruzi Tulahuen CYP51 expressed in Escherichia coli JM109 cell membranes assessed as residual activity at 10 uM by fluorescence based analysis (reference value: 95%)
[17] = molecular target: Sterol 14-alpha demethylase (Trypanosoma cruzi (strain CL Brener)) (UniProt Q7Z1V1); test: Potency index, ratio of fluconazole IC50 to compound IC50 for recombinant Trypanosoma cruzi Tulahuen CYP51
Trypanosoma cruzi [18] = test: Antitrypanosomal activity against bloodstream trypomastigote stage of Trypanosoma cruzi Y infected in Swiss Webster mouse assessed as reduction in parasitemia at 5 mg/kg, ip administered daily on day 5 to 9 post infection relative to control; format: functional; parameters: scale not given: the % may be the effect or the level left; in short: as §1
Trypanosoma cruzi [19] = test: Antitrypanosomal activity against Trypanosoma cruzi Sylvio X10/7 intracellular amastigotes forms assessed as reduction in number of amastigotes per host cell measured every 24 hrs for 96 hrs by time-kill assay; format: functional, organism-based
[20] = molecular target: Sterol 14-alpha demethylase (Trypanosoma cruzi (strain CL Brener)) (UniProt Q7Z1V1); test: Inhibition of recombinant Trypanosoma cruzi Tulahuen CYP51 expressed in Escherichia coli JM109 cell membranes assessed as residual activity at 0.01 uM by fluorescence based analysis (reference value: 95%)
[21] = Cytotoxicity against mouse L929 cells assessed as reduction in cell viability after 96 hrs by light microscopic analysis; format: cell-based; conditions: read-out: LC50
In short: (§3)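 L929 fibroblasts (4x10^3 cells/well) in RPMI 1640 with 10% FBS, incubated at 37°C with increasing concentrations for 96 h. Viability was read with AlamarBlue (6 h incubation, absorbance at 600 nm) and confirmed by light microscopy.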

[22] = Cytotoxicity against mouse L929 cells assessed as reduction in cell viability after 96 hrs by Alamarblue assay; format: cell-based; conditions: read-out: LC50; in short: as §3
Trypanosoma cruzi [23] = test: Antitrypanosomal activity against bloodstream trypomastigote stage of Trypanosoma cruzi Y infected in Swiss Webster mouse assessed as mouse survival at 100 mg/kg, po administered daily on day 5 to 9 measured daily until 30 days post dose relative to control; format: functional
In short: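 Male Swiss Webster mice (18-20 g) were infected i.p. with 10^4 Y-strain bloodstream trypomastigotes. Benznidazole was given in sterile water with 3% Tween 80, 0.1 mL p.o. daily from 5 to 9 dpi. Mice were checked daily for mortality until 30 days post treatment, and the result was expressed as percentage cumulative mortality.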

[24] = Selectivity index, ratio of LC50 for mouse L929 cells by light microscopic analysis to EC50 for Trypanosoma cruzi Tulahuen trypomastigote forms; format: toxicity; conditions: read-out: Selectivity Index
[25] = Selectivity index, ratio of LC50 for Swiss Webster mouse cardiac cells by prestoblue assay to EC50 for bloodstream trypomastigote stage of Trypanosoma cruzi Y measured after 24 hrs; format: toxicity; conditions: read-out: Selectivity Index
In short: (§4)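 The ratio is cardiac-cell LC50 (24 h) over the 24 h EC50 against Y-strain bloodstream trypomastigotes. Trypomastigotes (5x10^6/mL) were exposed to 0-50 µM at 37°C in RPMI with 5% FBS. Surviving parasites were counted in a Neubauer chamber, and the EC50 is the concentration halving the parasite number.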

Trypanosoma cruzi [26] = test: Antitrypanosomal activity against bloodstream trypomastigote stage of Trypanosoma cruzi Y infected in Swiss Webster mouse assessed as reduction in parasitemia at 100 mg/kg, po administered daily measured at day 8 post infection; format: functional, organism-based
[27] = Cytotoxicity against Swiss Webster mouse cardiac cells assessed as reduction in cell viability after 24 hrs by prestoblue assay; format: cell-based, Cardiac Muscle Cell; conditions: read-out: LC50
In short: (§5)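 Primary cardiac cells from Swiss Webster mouse embryos, cultured at 37°C in DMEM with 5% FBS, CaCl2, glutamine and chick embryo extract. Uninfected cultures were exposed to increasing concentrations for 24 h. Viability was read with PrestoBlue (5 h incubation, absorbance at 570 nm) and checked by light microscopy for morphology.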

[28] = Selectivity index, ratio of LC50 for Swiss Webster mouse cardiac cells by light microscopic analysis to EC50 for bloodstream trypomastigote stage of Trypanosoma cruzi Y measured after 24 hrs; format: toxicity; conditions: read-out: Selectivity Index; in short: as §4
[29] = Selectivity index, ratio of LC50 for mouse L929 cells by Alamarblue assay to EC50 for Trypanosoma cruzi Tulahuen trypomastigote forms; format: toxicity; conditions: read-out: Selectivity Index
[30] = Cytotoxicity against Swiss Webster mouse cardiac cells assessed as reduction in cell viability after 24 hrs by light microscopic analysis; format: cell-based, Cardiac Muscle Cell; conditions: read-out: LC50; in short: as §5
Trypanosoma cruzi [31] = test: Antitrypanosomal activity against bloodstream trypomastigote stage of Trypanosoma cruzi Y infected in Swiss Webster mouse assessed as reduction in parasitemia at 100 mg/kg, po administered daily on day 5 to 9 post infection relative to control; format: functional; parameters: scale not given: the % may be the effect or the level left; in short: as §1
Trypanosoma cruzi [32] = test: Antitrypanosomal activity against Trypanosoma cruzi Tulahuen trypomastigote forms infected in mouse L929 cells assessed as reduction in infection level at 10 to 12 uM after 96 hrs by beta-galactosidase reporter gene assay relative to control; format: functional; parameters: scale not given: the % may be the effect or the level left
In short: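 L929 cells infected 2 h with tissue culture-derived β-galactosidase-expressing Tulahuen trypomastigotes at 10:1 parasite/host cell ratio, rinsed, and held 48 h at 37℃. Single fixed concentration (10-12 µM) then applied, 96 h. Absorbance read at 570 nm; growth inhibition expressed relative to untreated cells. DMSO not above 0.6 %.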

Activity [1]: 75.8% | EC50 (Trypanosoma cruzi [4]): 3.86 µM | EC50 (Trypanosoma cruzi [6]): > 10 µM | EC50 (Trypanosoma cruzi [7]): 4 µM | Activity [10]: 49.5% | Activity [11]: 5.4% | IC50 [12]: 0.1 µM | Activity [13]: 1.2% | Activity [14]: 0% | Activity [16]: 0% | Ratio IC50 [17]: 8 | Activity [20]: 89.9%
Structure (SMILES): Cc1n[nH]c2c1[C@@H](c1ccc(OCc3ccccc3Cl)cc1)S[C@@H](C)C(=O)N2
Activity (Trypanosoma cruzi [2]): 43% | NOAEL at 48 h [3]: > 50 mg/kg | Activity (Trypanosoma cruzi [5]): inactive | Activity (Trypanosoma cruzi [8]): 38% | MIC (Trypanosoma cruzi [9]): 17 µM (≈ 7.04 µg/mL) | Imax (Trypanosoma cruzi [15]): 94% | Activity (Trypanosoma cruzi [18]): 30% | EC50 (Trypanosoma cruzi [19]): 0.4 µM

Structure (SMILES): O=C(Cn1ccnc1[N+](=O)[O-])NCc1ccccc1 [BENZNIDAZOLE]
CC50 at 96 h [21]: > 200 µM | EC50 (Trypanosoma cruzi [4]): 2.63 to 3.79 µM | CC50 at 96 h [22]: > 200 µM | EC50 (Trypanosoma cruzi [6]): 10 to 50 µM | survival at 100 mg/kg (Trypanosoma cruzi [23]): 100% | EC50 (Trypanosoma cruzi [7]): 6.02 to 16.9 µM | selectivity ratio [24]: > 53 | selectivity ratio at 24 h [25]: > 12 | Activity (Trypanosoma cruzi [26]): Active | CC50 at 24 h [27]: > 200 µM | selectivity ratio at 24 h [28]: > 12 | selectivity ratio [29]: > 53 | CC50 at 24 h [30]: > 200 µM | Activity (Trypanosoma cruzi [31]): 100% | Activity (Trypanosoma cruzi [32]): 89.3%
